High-throughput results deposited in PubChem by several laboratories.
Hits are enriched below; roughly 1.9% of the tested compounds scored in any of these assays.
ROMK primary – modulators of human ROMK potassium channel; actives 2% (n = 130,000); Tet-inducible ROMK, thallium flux fluorescence; actives lie on both sides; B-score at 10 µM; P48048;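 active = signal ratio slope over the read window, or its plate-corrected B-score, at least 3 SD from the plate mean, either direction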;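 also: B-score of the F/F0 ratio slope over 7 to 12 s after thallium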
Target sequence (P48048 whole entry, looked up): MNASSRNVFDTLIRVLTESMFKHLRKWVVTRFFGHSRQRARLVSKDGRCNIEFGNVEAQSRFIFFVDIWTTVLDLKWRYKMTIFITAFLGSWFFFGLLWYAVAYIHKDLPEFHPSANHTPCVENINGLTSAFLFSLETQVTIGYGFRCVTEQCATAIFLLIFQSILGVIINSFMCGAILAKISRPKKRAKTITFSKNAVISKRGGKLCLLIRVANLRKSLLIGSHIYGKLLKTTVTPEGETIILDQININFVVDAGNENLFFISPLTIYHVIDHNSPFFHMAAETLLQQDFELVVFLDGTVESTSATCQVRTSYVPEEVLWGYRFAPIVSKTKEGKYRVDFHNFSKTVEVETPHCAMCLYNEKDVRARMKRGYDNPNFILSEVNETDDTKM
b-catenin transl – modulators of beta-catenin nuclear translocation. HeLa beta-catenin nuclear translocation, immunofluorescence imaging. nuclear translocation activity, % at 5 µM. actives 0.3% (n = 190,000). AID 1665;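 active = nuclear translocation activity above 50% at 5 µM, with a well cell count of 50 or more; inconclusive = wells under 50 cells across six images, flagged as toxic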;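 also: per-cell ratio of nuclear to cytoplasmic median beta-catenin stain intensity; plate controls were DMSO negative control for no effect and GSK-3 inhibitor IX positive control for full effect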
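Test system: human HeLa cells, native beta-catenin. Compound dosing: 5 µM primary single dose, 0.1% DMSO, 0.02–20 µM confirmation series. Incubation: compound exposure 24 h at 37°C. Detection: beta-catenin immunostaining with DAPI counterstain, 20x imaging, 6 fields/well. Read-out basis: Nuclear/cytoplasmic beta-catenin signal ratio, % activation.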
MT stabilizer – stabilizes microtubules in HeLa cells. actives 0.83% (n = 200,000). % tubulin-high responders, % at 10 µM. HeLa tubulin immunostaining HCS, 24 h; share of cells brighter than vehicle mean+2SD;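 active = plate Z-score above 3 for both tubulin-high and condensed-nucleus cell shares, with cell loss under 80%, at 10 µM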;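 also: anti alpha tubulin signal scored within the nucleus-defined area of each cell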
ROMK hit retest – retested hit modulating human ROMK potassium channel; ROMK thallium flux, fluorescence ratio; stronger effect = lower value; actives 54% (n = 3,000); shares compounds with ROMK primary; normalized thallium flux (F/F0 slope) at 10 µM;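 active = Flux at 10 µM at least 3 SD below or above vehicle control mean in one or both replicates; inconclusive = no clear call, values can overlap the other calls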
* marks the source's active call; other numbers are inactive results; ? = inconclusive; nt = no result shown.

SMILES | ROMK primary | b-catenin transl | MT stabilizer | ROMK hit retest
NS(=O)(=O)c1ccc(Oc2ccc(S(N)(=O)=O)cc2)cc1 | 0.44 | -3 | 3 | nt
CC(C)(C)c1ccc(OCc2cnc(Cl)s2)cc1 | 0.87 | 0 | 1 | nt
COc1ccccc1CNCC(O)Cn1c2ccccc2c2ccccc21 (configuration not stated) | -3.2* | 1 | 9 | 0.061*
CC1=C(C(=O)OCC2CCCO2)C(c2ccc(Cl)cc2)NC(=O)N1 (configuration not stated) | -0.076 | -1 | 3 | nt
O=C(CNCc1ccccn1)Nc1cc(S(=O)(=O)N2CCCCC2)ccc1Cl | -0.12 | 1 | 1 | nt
COc1ccc(/C=N/NC(=O)c2ccc(Cl)cc2)cc1Cn1cc(Cl)cn1 | 0.24 | -1 | 3 | nt
O=C(CSc1nnc(Cc2ccccc2)n1Cc1ccco1)NC12CC3CC(CC(C3)C1)C2 | nt | nt | 3 | nt
Cc1ccc(CNC(=O)Cn2ccc3ccccc3c2=O)o1 | nt | 1 | 2 | 0.073
CCc1cc2ccc(C)cc2nc1SCC(=O)Nc1cc(C)on1 | nt | 0 | 3 | nt
COc1ccc(OCc2n(CC(=O)OC3CC(C)CCC3C(C)C)c3ccccc3[n+]2C)cc1 (configuration not stated) | -0.46 | 18 | nt | nt
O=C1OC(c2cccs2)=N/C1=C\c1ccc(-c2cccc(Cl)c2)o1 | nt | -2 | 3 | 0.052*
CCOc1cc(CNc2ccc(S(N)(=O)=O)cc2)cc(Cl)c1OC | 0.14 | -2 | 4 | nt
Cn1c(=O)c2c(SCC(=O)N3CCCc4ccccc43)nc(CC(C)(C)C)nc2n(C)c1=O | nt | -3 | 9 | nt
CCc1ccc(C(=O)N2CCC(c3nc4ccccc4s3)CC2)cc1 | nt | 0 | 3 | nt
CCCC(=O)N1CCN(c2ccc(NC(=O)c3cccs3)cc2)CC1 | 2.7* | 0 | 4 | 0.086
COc1ccc(N(CCC#N)S(=O)(=O)c2cccc3nsnc23)cc1 | 0.54 | -4 | 5 | nt
NC(=O)c1c(NC(=O)CSc2nnc(Cc3ccccc3)n2Cc2ccco2)sc2c1CCC2 | -3.7* | -2 | 3 | 0.053*
COc1cc(C(=O)Nc2ccc3c(c2)CCN3C(C)=O)cc(OC)c1OC | 4.5* | 0 | 22* | 0.079
CC(=O)c1ccc(-n2nnnc2SCC(=O)Nc2sc(C)c(C)c2C#N)cc1 | 0.027 | 1 | 6 | nt
O=C(c1cc(Sc2ccc(Cl)cc2)nc2ccccc12)N1CCN(c2ccccn2)CC1 | 0.06 | 1 | 9 | nt
Cn1cccc1/C=C1\Cc2ccccc2C1=O | -1.1 | nt | 3 | nt
CC1CCN(S(=O)(=O)N2CCC(C(=O)NCc3cccnc3)CC2)CC1 | nt | 0 | nt | nt
O=C(O)CC(NC(=O)Cc1ccc(Cl)cc1)c1ccco1 (configuration not stated) | 0.22 | -1 | 5 | nt
Cc1ccc(N/C=C(\[N+](=O)[O-])S(=O)(=O)c2ccccc2)cc1 | 0.3 | 2 | 2 | nt
CCOc1ccc2ncc(S(=O)(=O)c3ccccc3)c(N3CCC4(CC3)OCCO4)c2c1 | nt | nt | 2 | nt
SMILES | ROMK primary | b-catenin transl | MT stabilizer | ROMK hit retest
N/C(=N\OC(=O)c1cccc(Cn2cc(C(F)(F)F)ccc2=O)c1)c1ccc(Cl)cc1 | nt | 6 | nt | nt
Cc1oc(-c2cccc(Cl)c2)nc1CN1CCCC(C(=O)NCc2ccco2)C1 (configuration not stated) | -1.5 | nt | 4 | nt
O=C(O)c1ccc(CS(=O)(=O)c2cccc(C(F)(F)F)c2)o1 | nt | -2 | 7 | 0.078
COc1ccc(S(=O)(=O)NCC2CCCN(CC(C)(C)C)C2)cc1 (configuration not stated) | 0.54 | -2 | 4 | nt
CN1CCN(c2ccc([N+](=O)[O-])cc2C(=O)c2ccccc2)CC1 | 0.18 | 5 | 16 | nt
O=C(CN1CCN(Cc2ccccc2Cl)C1=O)NC1CCCCCCC1 | -2.6* | nt | 1 | 0.057*
CC(C)c1ccc(/C=C(\c2nc3ccccc3[nH]2)S(=O)(=O)c2ccccc2)cc1 | -3.7* | 27 | 27* | 0.06*
CCOCC(=O)Nc1cc(C(=O)Nc2ccc(F)cc2)ccc1Cl | nt | 2 | 3 | nt
CC1(C)C([N+](=O)[O-])C(c2ccc(Cl)cc2)NC(c2ccc(Cl)cc2)C1[N+](=O)[O-] (configuration not stated) | nt | -1 | 4 | nt
Cc1cc(C)nc(-n2ncc3c2CC(c2ccccc2)CC3=O)n1 (configuration not stated) | nt | -2 | 3 | nt
O=C(Oc1ccc(C(=S)N2CCC(O)CC2)cc1)c1ccc(Cl)cc1 | -0.21 | 1 | 3 | nt
CCOc1ncccc1C(=O)OCC(=O)Nc1cccc(S(N)(=O)=O)c1 | -0.29 | -2 | 2 | nt
C=CCc1cc(Cl)ccc1OCCCNC(C)CC (configuration not stated) | -2.6* | 1 | 5 | 0.051*
COc1ccc(/C=C(\C#N)C(=O)OCC(=O)NCc2ccc(Cl)cc2)cc1 | -0.3 | nt | 2 | nt
Cc1ccc(/C=[N+](\[O-])c2ccc(N(C)C)cc2)c2nsnc12 | nt | 0 | 7 | 0.047*
